Experimental findings from ChEMBL document CHEMBL4007450, “Development of 1,2,4-Oxadiazoles as Potent and Selective Inhibitors of the Human Deacetylase Sirtuin 2: Structure-Activity Relationship, X-ray Crystal Structure, and Anticancer Activity” (J Med Chem, 2017) are described below.

Assay [1] relates to U-937. Nature of the assay: Cell cycle arrest in human U937 cells assessed as accumulation at S phase at 25 uM after 48 hrs by propidium iodide staining-based FACS analysis. The class given is functional.
Assay [2] relates to U-937. Nature of the assay: Antiproliferative activity against human U937 cells harboring p53+/- assessed as cell growth inhibition after 48 hrs by WST1 assay. The class given is functional, cell-based. The following applies: U-937, 48 h. Summed up: (§1)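 WST-1 proliferation assay. Cells plated in triplicate at 5×10^3 cells/well and exposed to increasing compound concentrations for 48 h at 37 °C, 5% CO2. WST-1 reagent was then added for 1 h. IC50 was obtained by nonlinear regression of each cell line's dose-response curve.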

Another assay has as its system OCI-AML-3. Nature of the assay: Antiproliferative activity against human OCI-AML3 cells harboring NPM1c+, DNMT3A R882C mutant assessed as cell growth inhibition after 48 hrs by WST1 assay. It counts as functional, cell-based. To be noted: OCI-AML-3, 48 h. Summed up:
as §1

The next assay relates to MV4-11. The experiment in a line: Antiproliferative activity against human MV4-11 cells harboring FLT3-ITD [t(4;11)(q21;q23)], MLL/MLLT2(AF4) mutant assessed as cell growth inhibition after 48 hrs by WST1 assay. The class given is functional, cell-based. The following applies: MV4-11, 48 h. Summed up: as §1
The subject of assay [3] is NB-4. The experiment in a line: Induction of apoptosis in human NB4 cells assessed as pre-G1 accumulation at 25 uM after 48 hrs by propidium iodide staining-based FACS analysis. It counts as functional. Summed up:
(§2)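 Leukemia cells (U937, NB4, HL-60, K562) were grown in RPMI-1640 with 10% FBS, 2 mM L-glutamine and antibiotics, then treated for 48 h at 5, 10, 25 and 50 μM. 2.5×10^5 cells were stained 30 min in the dark in hypotonic PI buffer (0.1% Triton X-100, 0.1% citrate, 50 µg/mL PI, RNase A). Apoptosis was scored as pre-G1 content by flow cytometry. Duplicates, mean ± SD.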

A further assay relates to OCI-AML2. Nature of the assay: Antiproliferative activity against human OCI-AML2 cells harboring DNMT3A R635W mutant assessed as cell growth inhibition after 48 hrs by WST1 assay. The class given is functional, cell-based. The following applies: OCI-AML2, 48 h. Summed up: as §1
The next assay concerns K562. The experiment in a line: Induction of apoptosis in human K562 cells assessed as pre-G1 accumulation at 25 uM after 48 hrs by propidium iodide staining-based FACS analysis. The class given is functional. Summed up:
as §2

Assay [4] deals with T1, NAD-dependent protein deacetylase sirtuin-2 (Homo sapiens, UniProt Q8IXJ6).
T1 sequence (Q8IXJ6 whole entry): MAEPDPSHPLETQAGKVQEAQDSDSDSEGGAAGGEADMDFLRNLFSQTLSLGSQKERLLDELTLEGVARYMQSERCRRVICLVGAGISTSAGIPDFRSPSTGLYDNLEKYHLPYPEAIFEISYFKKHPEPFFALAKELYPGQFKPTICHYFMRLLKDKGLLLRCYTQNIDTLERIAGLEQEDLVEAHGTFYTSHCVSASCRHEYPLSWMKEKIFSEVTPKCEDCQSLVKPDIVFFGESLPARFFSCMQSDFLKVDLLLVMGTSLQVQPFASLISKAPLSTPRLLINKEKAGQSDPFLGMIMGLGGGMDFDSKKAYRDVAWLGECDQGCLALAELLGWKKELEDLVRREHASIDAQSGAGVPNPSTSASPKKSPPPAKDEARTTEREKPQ

A short description of assay [5]: Antiproliferative activity against human IMS-M2 cells harboring NPM1c+ assessed as cell growth inhibition after 48 hrs by WST1 assay. It counts as functional, cell-based. To be noted: IMS-M2, 48 h. Summed up: as §1
A further assay relates to KARPAS-299. The experiment in a line: Antiproliferative activity against human KARPAS299 cells harboring NPM1/ALK, [t(2;5)(p23;q35)] mutant assessed as cell growth inhibition after 48 hrs by WST1 assay. It counts as functional, cell-based. To be noted: KARPAS-299, 48 h. Summed up:
as §1

Assay [6] has as its system NB-4. Nature of the assay: Antiproliferative activity against human NB4 cells harboring PML-RARalpha [t(15;17)(q22;q12)] mutant assessed as cell growth inhibition after 48 hrs by WST1 assay. The class given is functional, cell-based. The following applies: NB-4, 48 h. Summed up:
as §1

The test system of the next assay is MDA-MB-231. The experiment in a line: Induction of apoptosis in human MDA-MB-231 cells assessed as pre-G1 accumulation at 25 uM after 48 hrs by propidium iodide staining-based FACS analysis. It counts as functional. Summed up: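 MDA-MB-231 breast cancer cells were grown in DMEM with 10% FBS, 2 mM L-glutamine and antibiotics, then exposed for 48 h at 5, 10, 25 or 50 μM. 2.5×10^5 cells were stained in hypotonic buffer with 50 µg/mL PI, 0.1% Triton X-100, 0.1% citrate and RNase A for 30 min in the dark. Pre-G1 fraction was measured by flow cytometry. Biological duplicates, mean ± SD.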

The subject of assay [7] is HL-60. Nature of the assay: Antiproliferative activity against human p53 deficient HL60 cells assessed as cell growth inhibition after 48 hrs by WST1 assay. The class given is functional, cell-based. To be noted: HL-60, 48 h. Summed up:
as §1

A further assay concerns Kasumi 1. The experiment in a line: Antiproliferative activity against human Kasumi-1 cells harboring AML1-ETO [t(8:21)] mutant assessed as cell growth inhibition after 48 hrs by WST1 assay. The class given is functional, cell-based. To be noted: Kasumi 1, 48 h. Summed up:
as §1

The target in assay [8] is T2, NAD-dependent protein deacetylase sirtuin-1 (Homo sapiens) (UniProt Q96EB6).
T2 sequence (whole entry): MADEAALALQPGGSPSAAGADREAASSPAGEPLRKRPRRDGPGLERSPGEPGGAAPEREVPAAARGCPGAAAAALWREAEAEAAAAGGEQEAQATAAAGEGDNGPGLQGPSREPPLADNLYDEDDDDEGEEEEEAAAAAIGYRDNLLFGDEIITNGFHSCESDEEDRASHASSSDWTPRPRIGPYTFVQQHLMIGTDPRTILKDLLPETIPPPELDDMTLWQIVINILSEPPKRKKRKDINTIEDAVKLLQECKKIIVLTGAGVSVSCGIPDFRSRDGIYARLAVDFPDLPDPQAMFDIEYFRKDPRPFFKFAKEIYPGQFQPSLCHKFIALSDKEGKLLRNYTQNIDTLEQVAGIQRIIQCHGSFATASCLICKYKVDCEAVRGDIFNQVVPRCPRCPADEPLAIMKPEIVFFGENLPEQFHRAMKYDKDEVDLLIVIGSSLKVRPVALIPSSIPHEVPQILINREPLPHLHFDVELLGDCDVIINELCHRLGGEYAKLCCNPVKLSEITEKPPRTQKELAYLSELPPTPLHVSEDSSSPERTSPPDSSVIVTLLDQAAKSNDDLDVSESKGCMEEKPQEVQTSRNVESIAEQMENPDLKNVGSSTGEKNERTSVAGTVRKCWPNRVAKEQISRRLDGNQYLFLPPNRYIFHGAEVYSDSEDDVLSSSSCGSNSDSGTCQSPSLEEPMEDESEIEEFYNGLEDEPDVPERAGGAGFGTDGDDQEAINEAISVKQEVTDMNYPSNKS
The following applies: 100 uM.

Assay [9] relates to HL-60. The experiment in a line: Induction of apoptosis in human HL60 cells assessed as pre-G1 accumulation at 50 uM after 48 hrs by propidium iodide staining-based FACS analysis. It counts as functional. In outline:
as §2

In assay [10] the target is NAD-dependent protein deacylase sirtuin-5, mitochondrial (Homo sapiens) (UniProt Q9NXA8). The experiment in a line: Inhibition of human SIRT5 (34 to 302 residues) deacetylase activity expressed in Escherichia coli using Prx1 peptide as substrate at 100 uM after 45 mins in presence of NAD+ by pNCA/GDH-based microplate spectrophotometric analysis.
Assay [11] has the same target. The experiment in a line: Inhibition of human SIRT5 (34 to 302 residues) desuccinylase activity expressed in Escherichia coli using CPS1 peptide as substrate at 100 uM after 45 mins in presence of NAD+ by pNCA/GDH-based microplate spectrophotometric analysis.
Assay [12] has as its target T3, NAD-dependent protein deacetylase sirtuin-2 (Homo sapiens) (UniProt Q8IXJ6).
T3 sequence (whole entry): T1 sequence (Q8IXJ6 whole entry)
The following applies: 5 to 25 uM.

In assay [13] the target is T3, NAD-dependent protein deacetylase sirtuin-2 (Homo sapiens). To be noted: 5 to 25 uM. The source holds these as a separate data set.

Each structure is given as a SMILES string. Active and inactive are the calls of the source. The rule behind the calls is not given here.

NAD-dependent protein deacylase sirtuin-5, mitochondrial (Homo sapiens), sequence (Q9NXA8 37-310 limits assumed): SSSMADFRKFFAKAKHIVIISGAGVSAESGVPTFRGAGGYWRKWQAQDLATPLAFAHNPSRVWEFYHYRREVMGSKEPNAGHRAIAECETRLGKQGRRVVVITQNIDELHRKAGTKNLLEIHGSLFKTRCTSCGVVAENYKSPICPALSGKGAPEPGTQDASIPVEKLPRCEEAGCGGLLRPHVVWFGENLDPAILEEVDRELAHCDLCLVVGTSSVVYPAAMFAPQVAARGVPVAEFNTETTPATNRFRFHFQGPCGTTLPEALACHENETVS

As to `COc1ccc(-c2noc(CCCBr)n2)cc1`, the result in the assay with U-937 [1] was Active. In addition, the IC50 was 25 µM in the assay on U-937 [2]; 62 µM in the assay with OCI-AML-3; 16 µM in the assay on MV4-11; 37 µM in the assay with OCI-AML2; 10.4 µM in [4]; 18.4 µM in [5]. Besides, the concentration for half-maximal inhibition (IC50) was 36 µM with KARPAS-299, 12 µM with NB-4 [6], 30 µM in the assay with HL-60 [7] and 10.3 µM with Kasumi 1. Moreover, the Activity in the assay with NB-4 [3], in the assay with K562 and in the assay with MDA-MB-231 was more than 80% each time.
For the compound `N#C/C(=C\c1ccc(-c2cc(Cl)ccc2Cl)o1)C(=O)Nc1cccc2ncccc12`, the inhibition entry in assay [8], in [10] and in assay [11] was “Active” each time. For the same compound, in the assay with HL-60 [9], the Activity is 6%. The inhibition entry in assay [12] and in assay [13] was “inactive” each time.
